# Bioassay records as filed in PubChem.
# Compounds with a hit are over-represented: about 2.1% of the library has one in this group of screens.
# MT stabilizer = microtubule stabilizers in HeLa cells; HeLa tubulin immunostaining HCS, 24 h; share of cells brighter than vehicle mean+2SD; % tubulin-high responders, % at 10 µM; 200,000 tested, 0.83% active; AID 2205;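 active = plate Z-score above 3 for both tubulin-high and condensed-nucleus cell shares, with cell loss under 80%, at 10 µM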;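 note: anti alpha tubulin signal scored within the nucleus-defined area of each cell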
# IEC-6 cytotox = kills IEC-6 intestinal cells in KLF5 counter-screen; IEC-6 cytotoxicity, luminescence viability; 290,000 tested, 0.78% active; inhibition, % at 5 µM; AID 1825; in the data active = inhibition above about 22%;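 note: 0% = plate median of test compound wells and 100% = cytotoxic reference compound wells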
# KLF5 inhibitor = inhibitors of KLF5 expression; DLD-1 KLF5 promoter-luciferase reporter, luminescence; inhibition, % at 5 µM; 290,000 tested, 0.23% active; AID 1700;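 active = inhibition above a per-plate limit of that plate's mean compound inhibition plus 3 SD, cut at about 60% in these data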;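 note: 0% = DMSO wells and 100% = LY294002 at 200 µM; higher means less KLF5 promoter-driven luciferase light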
# BaF3 tox = reduces parental Ba/F3 cell viability, JAK2V617F counter-screen | CellTiter-Glo ATP luminescence | inhibition, % at 5.6 µM | 220,000 tested, 1.1% active;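 active = inhibition above a per-campaign cutoff, the mean inhibition of all tested compounds plus 3 SD, cut at about 27% in these data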;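 note: 0% = DMSO wells and 100% = JAK Inhibitor I control wells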
# Ba/F3 V617F tox = reduce viability of Ba/F3 cells dependent on JAK2V617F. Ba/F3 EpoR-JAK2V617F viability, ATP luminescence. inhibition, % at 5.6 µM. 220,000 tested, 1.1% active;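 active = inhibition above the campaign mean plus 3 SD over all tested compounds, cut at about 24% in these data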;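 note: cytokine-independent growth of Ba/F3 cells driven by EpoR plus mutant JAK2; 0% = DMSO-treated cells and 100% = JAK inhibitor I control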
# b-catenin transl = modulators of beta-catenin nuclear translocation; 190,000 tested, 0.3% active; HeLa beta-catenin nuclear translocation, immunofluorescence imaging; nuclear translocation activity, % at 5 µM;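 active = nuclear translocation activity above 50% at 5 µM, with a well cell count of 50 or more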;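 note: per-cell ratio of nuclear to cytoplasmic median beta-catenin stain intensity; plate controls were DMSO negative control for no effect and GSK-3 inhibitor IX positive control for full effect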
#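 test system = HeLa cells, endogenous beta-catenin | dosing = single 5 µM dose plus 0.02–20 µM confirmation series | times = compound treatment 24 h, 37°C, 5% CO2 | technique = beta-catenin immunofluorescence imaging with DAPI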
# Starred values were filed as active, the others as inactive; · = no result shown.
SMILES,MT stabilizer,IEC-6 cytotox,KLF5 inhibitor,BaF3 tox,Ba/F3 V617F tox,b-catenin transl
CC(C)(C)NC(=O)C(c1ccccn1)N(C(=O)C1CSC(=O)C1)c1ccccc1F (centres undefined),2,-1,-20,2,-1,-1
CCOc1ncccc1C(=O)N1CCN(C(=O)c2ccccc2)CC1,3,-4,-28,0,-6,0
Oc1nc(Nc2cccc(Cl)c2)sc1/C=C1\C=Nc2ccccc21,18*,1,-11,6,1,1
Cn1c(N2CCN(C(c3ccccc3)c3ccccc3)CC2)nc2ccccc21,·,-10,-16,·,·,·
N#CCCS(=O)(=O)c1nnnn1-c1ccccc1,4,7,4,3,25*,-3
CCOc1ccc(-c2c(C(=O)N/N=C/C3CCCCC3)nnn2-c2nonc2N)cc1,·,-7,-2,·,·,·
COC(=O)/C(=C\Nc1ccc(Oc2ccc(F)cc2F)nc1)NC(=O)c1ccccc1,·,2,-12,36*,0,2
N#CC1=C(N)NC(SCc2ccccc2)=C(C#N)C12CCCCC2,30*,4,-8,7,-1,58*
Cc1nc(N2CCN(c3ccccc3)CC2)[nH]c(=O)c1C,·,6,-19,·,·,·
O=C(CC(=O)c1cccc([N+](=O)[O-])c1)Nc1ccccc1Cl,2,6,-2,2,-2,-3
COc1ccccc1NC(=O)/C(=C/c1ccncc1)NC(=O)c1ccccc1,·,-1,-23,·,·,·
CCN(CC)S(=O)(=O)c1ccc(Oc2ccccc2OC)cc1,·,-7,-2,1,-3,0
CCOc1ccc(S(=O)(=O)NCc2ccc(C)cc2)c2cccnc12,3,-8,-8,1,-1,1
Cc1ccc(/C=N/NC(=O)CCn2nc(C)cc2C)c(C)c1,27*,-2,-46,5,0,41
Cc1ccc(-c2n[nH]c(=S)nc2-c2ccc(C)cc2)cc1,·,10,-26,·,·,·
Cc1cc(C)c(S(=O)(=O)NCc2ccncc2)c(C)c1,1,6,1,34*,24*,7
Cc1ccc(S(=O)(=O)CC2CSc3nc(N)cc(=O)n32)cc1 (centres undefined),4,4,9,3,0,-5
Cc1cc(=O)oc2cc(OCC3CC(c4ccccc4)=NO3)ccc12 (centres undefined),32,6,-43,8,2,-8
Cc1nn(C)c(C)c1/C=N/NC(=O)C(C)(C)Oc1ccc(Cl)cc1,2,-1,-17,4,-5,-3
CCn1c(N)nc2c1c(=O)n(C)c(=O)n2C,3,1,-29,10,-3,1
COc1cccc(CNC(=O)CSc2nnc3c(n2)[nH]c2ccccc23)c1,·,1,-16,·,·,·
COc1ccc(N(C(=O)c2ccco2)S(=O)(=O)c2ccccc2)cc1,1,5,-26,12,4,·
Cc1nc(-c2ccccc2)cn(O)c1=O,3,6,5,79*,2,-2
COc1cc(C(=O)NC2=C(C#N)CCC2)cc(OC)c1OC,4,5,-18,1,1,0
CCCCS/C(=C(/C#N)C(N)=O)c1cc2c([nH]1)CCCC2,12*,1,-29,5,2,4
SMILES,MT stabilizer,IEC-6 cytotox,KLF5 inhibitor,BaF3 tox,Ba/F3 V617F tox,b-catenin transl
CCOCCOC(=O)c1[nH]c2c(c1C)C(=O)CC(c1cccs1)C2 (centres undefined),13,87*,77*,80*,80*,63*
Fc1ccc2[nH]c3c(N4CCc5ccccc5C4)ncnc3c2c1,·,12,-29,55*,44*,3
CC(C)c1ccc(CN2CCN(C(=O)CCl)CC2)cc1,1,6,-5,0,46*,-3
Cc1ccc(S(=O)(=O)Nc2ccc(O)c3ncccc23)cc1,10,-3,32,-3,2,58*
CC1(C)N=C(N)NC(Nc2ccc(Br)cc2)=N1,3,2,-15,35*,9,0
Cc1nc(Cl)c(C(=O)Nc2cccc(F)c2)c(C)c1Cl,1,-2,-4,-2,0,-1
O=C(N/N=C/c1ccc(O)c2ncccc12)c1cccc(Br)c1,29,20,5,52*,92*,4
COC(=O)Nc1ccc(S(=O)(=O)N2CCCc3ccccc32)cc1,19*,74*,51,79*,85*,-1
NC(=O)COc1ccc(-c2noc(COc3ccccc3[N+](=O)[O-])n2)cc1,5,2,-65,0,-6,-3
COc1ccc(-n2c(-c3ccccc3)nnc2-c2ccc(Cl)cc2)cc1,1,-8,6,2,-1,-3
CC(=O)N1CCCc2cc(S(=O)(=O)CCC(=O)Nc3cccc(C)c3C)ccc21,·,0,20,·,·,·
O=C(N/N=C/c1ccc[nH]1)c1ccc(COc2cccc3cccnc23)cc1,8,39*,-22,80*,87*,8
COc1ccc(C(=O)/C=C2/c3ccccc3CC(C)(C)N2C)cc1,28*,13,4,4,4,·
CCOc1cc(C2NC(=O)N(C)C(C)=C2C(=O)OC)cc(Br)c1O (centres undefined),3,8,4,5,-3,·
CC1(C)C2CCC1(C)C(OCC[N+](C)(C)CC(=O)OC1CCCCC1)C2 (centres undefined),4,2,7,83*,100*,-2
O=C1CCC(=O)N1c1ccc(-c2nc3ccccc3s2)cc1,2,-2,-83,89*,2,-4
Cc1cccc(N(CC(=O)NCc2ccccc2)C(=O)CCC(=O)Nc2nccs2)c1,·,-6,-19,·,·,·
COc1ccc(-n2c(-c3ccc(Cl)cc3)c[n+]3c2CCc2ccccc2-3)cc1,3,10,0,69*,84*,2
O=C(CCl)Nc1cccc(S(=O)(=O)N2CCCCCC2)c1,13*,12,-15,-2,1,31
Cc1ccc(NC(=S)N(CCN(C)C)C(C)c2ccco2)cc1Cl (centres undefined),·,-3,-42,30*,27*,-1
CCOc1cc(/C=C2/NC(=O)N(Cc3ccccc3F)C2=O)ccc1O,4,3,-19,72*,95*,0
O=C(N/N=C/c1ccc(Cl)cc1Cl)c1n[nH]c2c1CCCC2,22*,8,4,2,4,20
CCCc1[nH]n(-c2ccc(F)cc2)c(=O)c1C=Nc1cccc(F)c1,17*,-6,23,3,-2,36
c1ccc(Cc2cc[n+](Cc3ccccn3)cc2)cc1,·,2,-22,65*,57*,1
CC(C)(C)C1CCC(OC(=O)C[N+]2(C)CCCC2)CC1 (centres undefined),2,-2,-15,36*,32*,·
CCCCn1c2c(c(=N)c3c1CCC3)CCC2,2,5,22,63*,73*,-10
Cc1scc(C(=O)N2CCN(c3ccc(Cl)cc3)CC2)c1C,2,1,-12,7,0,5
